The M2OR odorant receptor database

The molecules below were run against T1, OR1A1 (Homo sapiens) (UniProt Q9P1Q5). Settings: stereoisomer not certain.
T1 sequence (whole entry): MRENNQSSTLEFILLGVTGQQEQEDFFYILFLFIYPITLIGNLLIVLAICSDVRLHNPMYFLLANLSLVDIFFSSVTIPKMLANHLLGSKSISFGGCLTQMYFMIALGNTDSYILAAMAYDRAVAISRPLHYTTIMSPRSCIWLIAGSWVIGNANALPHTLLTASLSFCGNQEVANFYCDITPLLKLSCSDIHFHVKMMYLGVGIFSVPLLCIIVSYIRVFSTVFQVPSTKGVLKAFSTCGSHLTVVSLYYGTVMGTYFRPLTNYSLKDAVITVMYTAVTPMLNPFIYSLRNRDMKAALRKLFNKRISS
Summary of the method: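 Assay methods differ from source to source, frequently being transient luciferase assays in mammalian cell lines. For each receptor–molecule pair, the label responsive (active) applies when the original authors judged the measured signal statistically different from baseline, and non-responsive (inactive) applies otherwise.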

SMILES | odorant receptor agonist call
Cc1occc(=O)c1O | inactive
CCCCCCCC(=O)OCC | inactive
CC(C)=CC1CC(C)CCO1 (configuration not stated) | inactive
CCCCCO | inactive
CC(=O)CCc1ccc(O)cc1 | inactive
COC1=C(C)OC(C)C1=O (configuration not stated) | inactive
CCCC=CC=O | inactive
CCCCCCCO | active
CCCCCCCCC1CCC(=O)O1 (configuration not stated) | inactive
CCc1cccc(O)c1 | inactive
O=C(c1ccccc1)c1ccccc1 | active
CCCCCC=CCCC=O | active
CCCCCCCCCS | active
CC(C)=CCCC(C)=CCO | active
O=C1CCOc2ccccc21 | active
CSSSC | inactive
CCCCC=CC=O | inactive
CCCC(=O)C(C)=O | inactive
CSCSC | inactive

SMILES | odorant receptor agonist call
CCCC(C)=O | inactive
CCCCCCCCS | active
c1cnc2c(c1)ccc1cccnc12 | inactive
CCOC(=O)Cc1cccc(Br)c1 | active
CCCCCC(=O)CC | active
CCCCCCCC=CC=CC=O | inactive
CCCCCCCC(C)=O | active
COc1cccc(OC)c1O | inactive
CC(C)CC=O | inactive
CC(C)=CCCC(C)=CC#N | inactive
CCC(=O)C(=O)CC | inactive
CC1=CCC(C(C)C)C=C1 (configuration not stated) | inactive
C=C(C)C1CCC(C)C(=O)C1 (configuration not stated) | active
CCCCCCCC1CCC(=O)O1 (configuration not stated) | inactive
CCCCOC(=O)C(C)OC(=O)CCC (configuration not stated) | inactive
CCCCC(=O)O | inactive
COc1nccnc1C(C)C | inactive
C=CC(=C)CCC=C(C)C | inactive
